# CHOP inh: CHOP inhibition in unfolded protein response; AID 2732; 3.8% of 220,000 active; inhibition, % at 10 µM; CHO-K1 CHOP-promoter luciferase, tunicamycin-induced, 15-18 h;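 active = compounds that reduced the stress-induced luciferase reporter signal by more than about 70% of percent inhibition, limit read from the data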;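 also: 0% = tunicamycin plus vehicle and 100% = wells without tunicamycin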
# Rad51 HR inh: blocks human Rad51 in homologous recombination. Q06609. hRad51 DNA strand exchange, fluorescence dequenching. inhibition, % at 10 µM. 0.085% of 200,000 active;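 active = inhibition above 40% at the single screening dose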;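 also: 0% = DMSO control wells and 100% = blanks with heterologous ssDNA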
#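 Read-out basis: percent inhibition relative to plate controls and blanks / Assay system: human Rad51 nucleoprotein filaments preassembled on unlabelled ssDNA / Timing: filaments 15 min 37 °C, then compound 30 min / Control set: per-plate controls and blanks / Technique: fluorescence dequenching at 485/520 nm / Compound: 10 µM final, single point / Also added: Fluorescein- and BHQ1-tagged 47-mer duplex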
# Lmaj promast: inhibitors of Leishmania major promastigote growth; 9% of 200,000 active; inhibition, % at 10 µM; AID 1063; Leishmania major promastigotes, resazurin fluorescence viability;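 also: promastigotes grown with compound for 44 hours at 28 °C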
# PKD1 kinase inh: PKD1 (human) kinase inhibition; 0.056% of 200,000 active; inhibition, % (concentration not given with the values); PKD1 kinase fluorescence polarization assay
# Wee1 degr inh: inhibitors of human Wee1 degradation | reporter increase, % at 5 µM | 1.2% of 220,000 active | HeLa Luc-Wee1K328M stability, luciferase luminescence; 100% = proteasome inhibitor MG132 effect | P30291;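 active = activation above the mean of all tested compounds plus 3 SD, set per screening run, cut at about 8.8% in these data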;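 also: cells exposed to compound for 20 h before luminescence read; 0% = DMSO alone and 100% = MG132 at 30 µM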
# Target sequence (P30291 whole entry K328M): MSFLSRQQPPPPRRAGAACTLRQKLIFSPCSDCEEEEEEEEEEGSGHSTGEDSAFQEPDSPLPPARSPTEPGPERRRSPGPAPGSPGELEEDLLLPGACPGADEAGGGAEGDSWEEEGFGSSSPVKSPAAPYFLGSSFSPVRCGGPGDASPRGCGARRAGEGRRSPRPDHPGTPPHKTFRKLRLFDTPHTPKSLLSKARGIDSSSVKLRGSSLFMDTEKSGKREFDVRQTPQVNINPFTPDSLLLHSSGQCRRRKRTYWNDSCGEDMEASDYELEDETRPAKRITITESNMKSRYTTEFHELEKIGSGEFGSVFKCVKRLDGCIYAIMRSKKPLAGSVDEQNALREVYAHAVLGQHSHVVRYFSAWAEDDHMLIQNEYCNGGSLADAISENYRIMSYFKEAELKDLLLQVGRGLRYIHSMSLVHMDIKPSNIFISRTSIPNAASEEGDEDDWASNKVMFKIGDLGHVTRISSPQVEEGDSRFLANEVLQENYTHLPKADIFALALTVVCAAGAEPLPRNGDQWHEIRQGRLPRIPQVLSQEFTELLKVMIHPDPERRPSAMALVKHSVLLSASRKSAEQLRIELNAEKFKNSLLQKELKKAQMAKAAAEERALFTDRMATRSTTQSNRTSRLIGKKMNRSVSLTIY
# Arbovirus inh: blocks arbovirus infection; inhibition, % at 10 µM; AID 1251; arbovirus infection cell-based antiviral screen; 0.37% of 200,000 active; in the data active = inhibition above about 30%
# An asterisk follows results filed as active; i = inactive; nt = no result given. The list is not random: actives were taken first. Their share in the collection is about 12%. Rule as the data show it, unless noted: active = inhibition above about 50%; inactive = the rest.
SMILES,CHOP inh,Rad51 HR inh,Lmaj promast,PKD1 kinase inh,Wee1 degr inh,Arbovirus inh
c1cnc2ccc(C(c3nnnn3C3CCCC3)N3CCN4CCCC4C3)cc2c1 (stereo not drawn),5.5,-5.9,52.0*,-4.0,-0.1,1.2
COc1ccc(NC(=O)c2ccc(-c3ccccc3)cc2)cc1NS(=O)(=O)c1ccc(F)cc1,58.2,2.2,91.3*,-7.2,-0.8,-21.2
CCOC(=O)c1ccc(-c2cc(C)no2)[nH]1,23.4,2.8,-4.6,7.1,-1.0,-8.1
CCc1ccc2nc(SCC(=O)Nc3nnc(C)s3)c(C)cc2c1,-3.3,1.1,-5.0,-1.0,2.6,7.2
O=C(COC(=O)/C=C/c1cccc(F)c1)Nc1ccc(Cl)cn1,73.0*,6.5,-3.4,-4.4,-0.2,3.2
COc1ccc2[nH]c3c(NCCC4=CCCCC4)ncnc3c2c1,71.9*,7.7,99.8*,-0.4,1.8,-22.7
O=C(c1cc2ccccc2oc1=O)N(Cc1ccccc1)Cc1ccc2c(c1)OCO2,-0.9,-7.9,61.0*,-1.9,-0.7,-4.8
CCOC(=O)c1c(C)[nH]c(C)c1C(=O)COC(=O)c1ccc(OC)c(OC)c1,1.0,3.7,-6.0,-5.1,-0.6,9.0
Cc1csc2ncnc(N3CCN(C(=S)Nc4ccc(F)cc4F)CC3)c12,28.0,1.9,nt,nt,-1.6,nt
COc1ccccc1NC(=O)/C(=C/c1cccc([N+](=O)[O-])c1)c1ccccc1,25.9,6.3,89.3*,0.8,0.3,1.6
N#CC1=C(N)OC2=C(CC/C2=C\c2ccc(F)cc2)C1c1ccc(F)cc1 (stereo not drawn),79.0*,i,100.5*,13.2,-1.7,6.7
Cc1ccccc1Cn1cc(NC(=O)c2cc(C3CC3)on2)cn1,-13.6,nt,nt,nt,0.8,nt
COc1cc2c(=O)n(CCCC(=O)NCC3CCCO3)c(=O)n(CC(=O)c3ccc(F)cc3)c2cc1OC (stereo not drawn),-18.8,-1.1,14.5,-3.0,-2.0,4.8
Cc1ccc(Nc2nc(N)c([N+](=O)[O-])c(NCc3ccco3)n2)cc1C,79.3*,5.4,70.3*,-2.6,3.0,-3.0
COCCNCCOc1ccccc1-c1ccccc1,3.3,2.2,85.3*,-2.1,-1.8,13.0
COc1cc(/C=C(\C#N)c2nc(-c3cc4ccccc4oc3=O)cs2)ccc1O,-18.1,-22.5,61.1*,-2.5,3.5,-19.9
COc1ccc(-c2nc(-c3cccs3)c(-c3cccs3)[nH]2)cc1OC,-23.5,-3.9,100.1*,-1.6,-0.6,-19.6
OCCN(Cc1ccccc1)Cc1cccc(C(F)(F)F)c1,46.5,-5.8,0.4,-6.5,-0.3,6.0
COc1ccc2cc(C(c3nnnn3C3CCCC3)N3CCOCC3)c3nnnn3c2c1 (stereo not drawn),40.7,nt,-0.2,-0.8,7.0,-9.2
O=[N+]([O-])c1cc(Cc2ccccc2)cc(C=Nc2ccc(N3CCOCC3)cc2)c1O,17.0,nt,-3.8,4.0,0.5,-12.8
COc1cc(CNCCN2CCOCC2)ccc1OCc1c(Cl)cccc1Cl,-16.3,-11.6,86.4*,-3.6,7.3,-41.5
CC(=O)O[C@H]1C(=O)[C@]2(C)[C@H]([C@H](OC(=O)c3ccccc3)[C@]3(O)C[C@H](OC(=O)[C@H](O)[C@@H](NC(=O)c4ccccc4)c4ccccc4)C(C)=C1C3(C)C)[C@]1(OC(C)=O)CO[C@@H]1C[C@@H]2O,nt,2.0,nt,nt,nt,nt
Cc1c([N+](=O)[O-])cc(C(=O)Nc2ccc(Cc3ccncc3)cc2)cc1[N+](=O)[O-],77.3*,11.0,98.5*,-9.0,1.9,-5.8
COc1cc(CNC(C)(C)C)cc(Br)c1OCc1cccs1,-7.4,-1.4,85.5*,3.7,-0.5,-13.2
COc1ccc(-n2nc([N+](=O)[O-])c(=NCCCN3CCCC3=O)n2O)cc1,-15.0,19.3,37.5,0.3,-0.7,-3.7
SMILES,CHOP inh,Rad51 HR inh,Lmaj promast,PKD1 kinase inh,Wee1 degr inh,Arbovirus inh
COc1ccc(/C=C2\CC/C(=C\c3ccc(OC)c(OC)c3)C2=O)cc1OC,30.8,18.3,27.2,0.5,1.6,-1.8
CC1CCN(CC(=O)Nc2ccc(N3CCCCCC3)cc2)CC1,29.4,-7.8,78.2*,4.5,-1.8,-20.2
CCc1ccccc1NC(=O)c1ccccc1Sc1ccc([N+](=O)[O-])cc1Cl,18.5,3.8,96.8*,-8.3,1.6,-0.2
CC(C)NC(=O)C1CCN(C2CCN(Cc3nc4ccccc4s3)CC2)CC1,20.0,-4.1,85.9*,-6.3,1.3,0.5
Cc1ccc(Oc2cc(N3CCOCC3)nc(-c3ccccc3)n2)cc1,29.9,-4.8,-3.9,-9.4,-2.1,3.7
COc1ccc(-c2nnc(SCc3nnc(-c4ccc(Cl)cc4)o3)n2-c2ccccc2)cc1,45.9,9.0,88.7*,0.4,2.1,-24.7
S=C1N(c2ccccc2)C(c2ccc(Br)cc2)N2CCCN12 (stereo not drawn),9.5,7.2,nt,nt,-1.0,nt
COC(=O)COc1cccc(NC(=O)COc2ccccc2)c1,40.2,-6.3,90.9*,-6.4,-3.1,6.9
CCOC(=O)c1nnn(CC(=O)N2N=C(c3cccc4ccccc34)CC2c2ccccc2)c1C(=O)OCC (stereo not drawn),1.4,-7.9,51.5*,1.5,3.5,16.3
COc1ccccc1OCCn1cc(/C=C(\C#N)C(=O)NCc2ccco2)c2ccccc21,56.2,nt,53.1*,2.4,0.6,-4.3
CC(=O)Nc1ccc(-c2csc(Nc3cc(C)ccn3)n2)cc1,9.1,-2.9,59.9*,-5.0,8.8,-4.0
CCOC(=O)c1cc(-c2ccccc2)sc1NC(=O)CN1C(=O)c2ccccc2C1=O,nt,5.6,-6.1,-3.6,1.4,nt
COC(=O)c1sc2nc(N3CCCCC3)c3c(c2c1N)CCCC3,58.9,4.1,4.4,-5.8,-2.0,-5.7
CCNC(=S)N(Cc1ccc2c(c1)OCO2)C1CC(=O)N(c2ccc(F)cc2)C1=O (stereo not drawn),73.4*,-0.6,6.3,5.7,-0.2,-9.3
CN(CCO)C1=NS(=O)(=O)c2cc([N+](=O)[O-])ccc21,-13.6,-2.2,-0.1,-3.3,-1.0,-5.8
NC(=S)NNC(=O)COc1ccccc1O,-15.9,7.5,nt,nt,3.6,nt
Cc1ccccc1CSc1ncc(C#N)c(N)n1,1.8,nt,2.4,-13.0,-2.6,-3.1
Cc1ccc2nc(NC(=O)c3ccc(OCC4CCCO4)cc3)sc2c1 (stereo not drawn),24.1,-32.3,3.3,7.5,1.4,6.0
COc1cccc(CN(C)C(=O)c2csc3c2CCCC3)c1OC,22.8,5.9,-5.6,-2.6,-0.5,-8.4
Cc1ccc(OCc2ccc(C(=O)Nc3c(C)nn(Cc4c(F)c(F)c(F)c(F)c4F)c3C)o2)c([N+](=O)[O-])c1,60.4,-7.0,91.6*,1.7,-1.5,-18.4
CCCC(c1nnnn1CCOC)N1CCN(c2nc3ccccc3s2)CC1 (stereo not drawn),16.0,-7.1,6.5,-6.8,-3.0,16.8
COc1ccc(NS(=O)(=O)c2cc(NC(=O)c3ccc(C)s3)ccc2N2CCOCC2)cc1,13.0,-15.0,nt,nt,-2.4,nt
COc1ccc(CNc2ccc(C(=O)O)cc2)cc1,-2.7,-7.1,-5.8,-5.4,0.1,0.0
COc1ccc(C(C)=O)cc1CSc1nc2ccccc2c(=O)n1-c1ccccc1C,22.7,3.2,77.7*,-5.4,-1.8,-12.4
Cc1ccc(C(=O)N2CC(C)OC(C)C2)cc1[N+](=O)[O-] (stereo not drawn),-14.0,7.3,-5.4,-4.3,2.0,3.3
CCOC(=O)c1c(C)nc2cc(C)cc(C)n12,10.9,3.7,1.8,-1.8,-0.6,3.4
CCOC(=O)N/N=C(/C)c1cccc(-n2cnnn2)c1,-8.7,0.2,0.8,-12.2,-2.2,0.7

# Screens as filed in PubChem.
